Measurements taken from ChEMBL document CHEMBL1149315, “Insertion of an aspartic acid moiety into cyclic pseudopeptides: synthesis and biological characterization of potent antagonists for the human Tachykinin NK-2 receptor” (J Med Chem, 2004).
The source made the active and inactive calls. Unless noted, no cut-off for these calls is given here.

Key:
[1] = molecular target: T1, Substance-K receptor (Homo sapiens, UniProt P21452); test: Displacement of [125I]neurokinin A from human NK2 receptor expressed in CHOK1 cells; assay type: cell-based, CHO-K1
T1 sequence (P21452 whole entry): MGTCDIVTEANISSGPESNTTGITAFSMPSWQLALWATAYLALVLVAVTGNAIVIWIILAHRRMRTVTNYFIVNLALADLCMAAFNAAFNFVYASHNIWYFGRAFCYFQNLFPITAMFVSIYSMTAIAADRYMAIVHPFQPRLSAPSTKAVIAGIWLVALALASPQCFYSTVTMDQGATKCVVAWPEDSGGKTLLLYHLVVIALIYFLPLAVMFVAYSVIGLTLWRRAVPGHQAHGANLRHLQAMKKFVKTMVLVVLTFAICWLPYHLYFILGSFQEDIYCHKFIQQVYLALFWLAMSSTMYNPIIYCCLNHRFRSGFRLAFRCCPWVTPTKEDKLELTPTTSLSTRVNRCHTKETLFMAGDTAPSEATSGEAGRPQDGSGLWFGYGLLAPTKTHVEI
How it was run: (§1)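 Competition binding was run on membranes of cells stably transfected with the human receptor: U-373MG for NK-1, CHO-K1 for NK-2 and NK-3. NK-1 used [3H][Sar9]SP sulfone at 1.2 nM. Affinity is given as pKi (−log Ki).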

[2] = molecular target: T2, Substance-K receptor (Rattus norvegicus) (UniProt P16610); test: Antagonist activity at NK2 receptor in rat urinary bladder assessed as effect on beta-Ala8]NKA(4-10)-induced mechanical activity; assay type: functional; settings: filed as antagonist
T2 sequence (whole entry): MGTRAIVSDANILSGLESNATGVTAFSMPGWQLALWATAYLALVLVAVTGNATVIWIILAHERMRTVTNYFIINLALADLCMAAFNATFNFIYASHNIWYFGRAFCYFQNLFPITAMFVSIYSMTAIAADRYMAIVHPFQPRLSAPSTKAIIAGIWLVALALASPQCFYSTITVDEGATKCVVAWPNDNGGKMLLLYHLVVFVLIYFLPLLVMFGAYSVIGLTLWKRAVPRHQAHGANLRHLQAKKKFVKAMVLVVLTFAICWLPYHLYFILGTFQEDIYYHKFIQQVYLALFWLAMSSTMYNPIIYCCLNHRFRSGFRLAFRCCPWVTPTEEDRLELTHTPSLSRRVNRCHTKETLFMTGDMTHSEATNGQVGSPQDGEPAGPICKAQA
How it was run: (§2)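 Isolated smooth muscle strips were held in oxygenated (96% O2/4% CO2) Krebs–Henseleit at NaCl 119, NaHCO3 25, KH2PO4 1.2, MgSO4 1.5, CaCl2 2.5, KCl 4.7 and glucose 11 mM. Cumulative agonist concentration–response curves were run after 15 min antagonist incubation. pKB = log(dose ratio − 1) − log[antagonist], as the mean of individual values.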

[3] = molecular target: Substance-P receptor (Cavia porcellus) (UniProt P30547); test: Antagonist activity at NK1 receptor in guinea pig ileum assessed as effect on substance P methyl ester-induced mechanical activity; assay type: functional, tissue-based; how it was run: as §2
Substance-P receptor (Cavia porcellus), sequence (P30547 whole entry): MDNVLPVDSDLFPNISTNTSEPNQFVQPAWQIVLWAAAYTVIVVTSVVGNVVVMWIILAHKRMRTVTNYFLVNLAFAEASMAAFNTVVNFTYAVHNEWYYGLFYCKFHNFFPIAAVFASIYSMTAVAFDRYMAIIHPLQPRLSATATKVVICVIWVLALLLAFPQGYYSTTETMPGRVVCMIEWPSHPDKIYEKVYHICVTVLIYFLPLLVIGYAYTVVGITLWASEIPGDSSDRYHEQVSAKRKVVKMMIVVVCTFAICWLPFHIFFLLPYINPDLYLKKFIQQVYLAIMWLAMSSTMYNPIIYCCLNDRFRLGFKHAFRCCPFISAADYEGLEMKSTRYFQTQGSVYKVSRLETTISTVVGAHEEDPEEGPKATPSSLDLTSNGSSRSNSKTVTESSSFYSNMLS

[4] = molecular target: T3, Neuromedin-K receptor (Cavia porcellus) (UniProt P30098); test: Antagonist activity at NK3 receptor in guinea pig ileum assessed as effect on senktide-induced mechanical activity; assay type: functional, tissue-based; settings: filed as antagonist
T3 sequence (whole entry): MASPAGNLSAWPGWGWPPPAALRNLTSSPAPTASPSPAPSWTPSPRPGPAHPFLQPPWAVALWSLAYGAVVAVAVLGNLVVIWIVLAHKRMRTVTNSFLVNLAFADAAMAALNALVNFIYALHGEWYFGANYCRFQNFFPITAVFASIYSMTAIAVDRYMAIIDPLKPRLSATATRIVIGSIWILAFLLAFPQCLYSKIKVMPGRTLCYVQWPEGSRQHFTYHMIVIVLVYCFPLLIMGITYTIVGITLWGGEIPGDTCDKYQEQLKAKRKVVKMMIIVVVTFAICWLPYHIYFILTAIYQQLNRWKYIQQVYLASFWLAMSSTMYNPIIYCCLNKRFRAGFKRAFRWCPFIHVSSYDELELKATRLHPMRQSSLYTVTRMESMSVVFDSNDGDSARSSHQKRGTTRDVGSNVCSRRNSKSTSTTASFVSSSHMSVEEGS

[5] = molecular target: Substance-P receptor (Homo sapiens, UniProt P25103); test: Displacement of [3H][Sar9]SP sulfone from human NK1 receptor expressed in U373MG cells; assay type: cell-based, U-373MG ATCC; how it was run: as §1
Substance-P receptor, sequence (P25103 whole entry): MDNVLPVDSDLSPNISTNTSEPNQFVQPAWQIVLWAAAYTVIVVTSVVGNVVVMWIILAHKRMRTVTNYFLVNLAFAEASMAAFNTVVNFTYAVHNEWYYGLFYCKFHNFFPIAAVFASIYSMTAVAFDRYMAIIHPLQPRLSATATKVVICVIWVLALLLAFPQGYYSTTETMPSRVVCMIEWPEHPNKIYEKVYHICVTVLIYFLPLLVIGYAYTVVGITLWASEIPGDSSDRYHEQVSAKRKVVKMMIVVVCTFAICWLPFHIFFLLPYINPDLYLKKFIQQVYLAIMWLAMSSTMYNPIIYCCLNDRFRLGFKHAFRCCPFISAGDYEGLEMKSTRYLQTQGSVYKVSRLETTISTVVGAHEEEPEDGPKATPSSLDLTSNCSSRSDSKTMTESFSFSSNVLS

[6] = molecular target: T4, Neuromedin-K receptor (Homo sapiens, UniProt P29371); test: Displacement of [125I][MePhe7]NKB from human NK3 receptor expressed in CHOK1 cells; assay type: cell-based, CHO-K1; how it was run: as §1
T4 sequence (P29371 whole entry): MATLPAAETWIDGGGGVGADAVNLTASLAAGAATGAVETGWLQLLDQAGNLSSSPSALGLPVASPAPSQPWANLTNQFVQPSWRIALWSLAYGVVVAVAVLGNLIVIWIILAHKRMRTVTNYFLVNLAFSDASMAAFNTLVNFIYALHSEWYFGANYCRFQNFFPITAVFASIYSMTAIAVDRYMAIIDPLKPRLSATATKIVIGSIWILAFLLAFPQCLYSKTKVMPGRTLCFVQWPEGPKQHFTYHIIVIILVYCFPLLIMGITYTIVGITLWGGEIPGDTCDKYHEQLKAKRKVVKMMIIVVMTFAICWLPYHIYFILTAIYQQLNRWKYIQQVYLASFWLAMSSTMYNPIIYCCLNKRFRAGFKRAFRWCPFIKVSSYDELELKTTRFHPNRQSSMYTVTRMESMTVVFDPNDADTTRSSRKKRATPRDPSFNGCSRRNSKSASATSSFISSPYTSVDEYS

[7] = tested on: Cavia porcellus; test: Inhibition of [beta-Ala8]NKA(4-10)-induced bronchoconstriction in anesthetized Dunkin Hartley guinea pig at 100 nmol/kg, it relative to control; assay type: functional, organism-based; settings: 10 nmol/kg, in the assay text read “10 nmol/kg” for “100 nmol/kg”
How it was run: (§3)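 Male Dunkin Hartley guinea pigs (350–400 g) were anesthetized with urethane 1.5 g/kg sc, kept at 36 °C and ventilated at 60 strokes/min. After two reproducible control responses to agonist (1 nmol/kg iv, jugular vein), antagonist was given intratracheally near the bronchial bifurcation. Dosing was 5 and 30 min before challenge, with challenges repeated every 30 min up to 4 h. Bronchoconstriction = insufflation pressure rise over basal (mmHg), expressed as % inhibition of control.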

[8] = tested on: Cavia porcellus; test: Inhibition of [beta-Ala8]NKA(4-10)-induced bronchoconstriction in intratracheally dosed anesthetized Dunkin Hartley guinea pig; assay type: functional; settings: Trachea, inhaled or nasal; how it was run: as §3
[9] = tested on: Cavia porcellus; test: Inhibition of [beta-Ala8]NKA(4-10)-induced bronchoconstriction in anesthetized Dunkin Hartley guinea pig at 10 nmol/kg, it relative to control; assay type: functional; how it was run: as §3

Structure (SMILES)	Ki [1]	pKb [2]	pKb [3]	pKb [4]	Ki [5]	Ki [6]	Activity [7]	ED50 [8] [µmol/kg]	pKb ([3]; filed as antagonist)	inhibition in vivo at 0.01 µmol/kg [9] [%]
NS(=O)(=O)N1CCN(CC(=O)N[C@@H]2CC(=O)N[C@@H](Cc3c[nH]c4ccccc34)C(=O)N[C@@H](Cc3ccccc3)C(=O)N[C@H](Cc3ccccc3)CNC2=O)CC1	0.1 nM (antagonist)	9.5	< 5.5	5.9	200 nM (antagonist)	7940 nM (antagonist)	Active	0.00027		
O=C1C[C@@H](NC(=O)CN2CCC(N3CCOCC3)CC2)C(=O)NC[C@@H](Cc2ccccc2)NC(=O)[C@H](Cc2ccccc2)NC(=O)[C@H](Cc2c[nH]c3ccccc23)N1	0.158 nM (antagonist)	9.7		6.4	126 nM (antagonist)	1260 nM (antagonist)	Active	0.00015	7.5	80
